Measured values from paper PMC5214883 (Molecular cancer therapeutics, 2016).
Non-standard residues stand in square brackets, D forms with d. Residues, ends and D or L forms follow the SMILES beside them. *: point of attachment. Dolaproine = CO[C@@H]([C@@H]1CCCN1)[C@@H](C)C(=O)O; Dil = CC[C@H](C)[C@H](NC)[C@@H](CC(=O)O)OC; X1 = C[C@@H](N*)[C@@H](O)c1ccccc1; NMeV = CN[C@H](C(=O)O)C(C)C

Legend:
SKRC-52 xenografts [1] = details: cited from earlier work
[2] = test system: CAIX-expressing SKRC-52 cells; assay: In vitro cytotoxicity assay; format: cell-based, human; details: read-out: IC50 (cytotoxicity), 72 h, 37 °C, MTS
Dose escalation study = assay: Dose escalation study; design: species or system Balb/c nu/nu mice; details: female, athymic Balb/c nu/nu, mouse, in vivo
Summary of the method: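 Escalating doses (250 or 500 nmol/Kg) were given as five injections on five consecutive days to […] female athymic Balb/c nu/nu mice aged 8–10 weeks. An acetazolamide-targeted prodrug was compared with an untargeted analogue, with three mice per group.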

SKRC-52 xenografts [3] = assay: Therapy experiments in mice bearing subcutaneous SKRC-52 tumors; format: in vivo, Balb/c nu/nu mice; details: 250 nmol/Kg, ten daily administrations
[4] = Linker stability assay in PBS; format: physicochemical; details: pH 7.4
[5] = Linker stability assay in mouse serum; format: in vitro ADME

Q: Which “activity against SKRC-52 tumors” value (SKRC-52 xenografts [1]) does the source give for `CCN(CC)CCNC(=O)c1c(C)[nH]c(/C=C2\C(=O)Nc3ccc(F)cc32)c1C` [sunitinib] here?
A: Its value is “did not display any detectable activity”.

Q: For `COc1cccc2c1C(=O)c1c(O)c3c(c(O)c1C2=O)C[C@@](O)(C(=O)CO)C[C@@H]3O[C@H]1C[C@H]2[C@H](O[C@@H]3[C@@H](OC)OCCN32)[C@H](C)O1` [PNU-159682], which IC50 [2] is on record?
A: Its IC50 is 0.16 nM.

Q: For `CC[C@H](C)[C@@H]([C@@H](CC(=O)N1CCC[C@H]1[C@H](OC)[C@@H](C)C(=O)N[C@H](C)[C@@H](O)c1ccccc1)OC)N(C)C(=O)[C@@H](NC(=O)[C@H](C(C)C)N(C)C(=O)OCc1ccc(NC(=O)[C@H](CCCNC(N)=O)NC(=O)[C@@H](NC(=O)CCCCCN2C(=O)CC(SC[C@H](NC(=O)[C@H](CC(=O)O)NC(=O)[C@H](CCCNC(=N)N)NC(=O)[C@H](CC(=O)O)NC(=O)CCCCn3cc(CCCC(=O)Nc4nnc(S(N)(=O)=O)s4)nn3)C(=O)O)C2=O)C(C)C)cc1)C(C)C` (some centres unmarked) [Compound 4a], which MTD at 5 days (Dose escalation study) is on record?
A: Its MTD at 5 days is 0.5 µmol/kg.

Q: What about the “acute toxicity and body weight” value (SKRC-52 xenografts [3]) of the same compound?
A: Its value is “no acute toxicity and no significant weight loss”.

Q: What about the durable complete response (SKRC-52 xenografts [3]) of the same compound?
A: Its durable complete response is “One out of five”.

Q: And the half-life at 100 μg/ml [4]?
A: Its half-life at 100 μg/ml is > 48 h.

Q: What about the “main release product (mass spectrometric analysis)” value ([5]; degradation profile in mouse serum) of the same compound?
A: Its value is “free MMAE”.

Q: And the “conjugate intact after 6 hours in mouse serum” value ([5]; mouse serum, 37 °C, 6 hours, LC-MS)?
A: Its value is > 70%.

Q: What about the half-life ([5]; mouse, mouse serum) of the same compound?
A: Its half-life is ~7 h.

Q: Which IC50 [2] does the source give for `CC[C@H](C)[C@@H]([C@@H](CC(=O)N1CCC[C@H]1[C@H](OC)[C@@H](C)C(=O)N[C@H](C)[C@@H](O)c1ccccc1)OC)N(C)C(=O)[C@@H](NC(=O)[C@@H](NC)C(C)C)C(C)C` [MMAE, monomethyl auristatin E] (H-[NMeV]V[Dil][Dolaproine]-X1) here?
A: The IC50 was 1.5 nM.

Q: With `CNC(=O)c1cc(Oc2ccc(NC(=O)Nc3ccc(Cl)c(C(F)(F)F)c3)cc2)ccn1` [sorafenib] as the compound, how does the “activity against SKRC-52 tumors” value (SKRC-52 xenografts [1]) read?
A: Its value is “did not display any detectable activity”.
